Reference: ChEMBL document CHEMBL3751716, “Identification of 5-Methoxyflavone as a Novel DNA Polymerase-Beta Inhibitor and Neuroprotective Agent against Beta-Amyloid Toxicity” (J Nat Prod, 2015)
The source made the active and inactive calls. No cut-off for these calls is given here.

Tests used:
[1] = Cytotoxicity against mouse 88TAg fibroblasts assessed as compound level causing reduction of cell viability incubated for 2 hrs by MTT assay
Outline: (§1)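 Mouse embryonic fibroblasts, 92TAg (wild type) or 88TAg (pol-β null), were seeded 5 × 10^3/well and serum-deprived at treatment. Compound (5-60 μM) was given 2 h, then a 2 h MMS pulse (500 μM for 92TAg, 250 μM for 88TAg). After washout, compound was re-added and viability read 24 h from start by MTT (0.9 mg/mL, 2 h, 37 °C; DMSO lysis; A570). Means ± SEM, 3-9 determinations.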

[2] = Cytotoxicity against mouse 88TAg fibroblasts assessed as reduction of cell viability at 60 uM incubated for 2 hrs by MTT assay; outline: as §1
Mus musculus [3] = organism: Mus musculus; assay: Effect on cell cycle distribution in against mouse 92TAg cells assessed as cell accumulation at S-phase at 8 ug/ml incubated for 15 hrs by propidium iodide staining based cytofluorimetric analysis; format: functional
Outline: (§2)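 Mouse embryonic fibroblasts (wild-type 92TAg; pol-β-null 88TAg) grown in DMEM with 10% FBS at 37 °C and 5% CO2. Synchronized in 0.2% FBS medium for 72 h, then returned to 10% FBS medium with compound for 15 h. Cell-cycle phase percentages scored by cytofluorimetry of propidium iodide-labeled cells. Experiments run at least in triplicate, one-way ANOVA.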

Mus musculus [4] = organism: Mus musculus; assay: Effect on cell cycle distribution in against polymerase-beta knock out mouse 88TAg cells assessed as cell accumulation at S-phase at 8 ug/ml incubated for 15 hrs by propidium iodide staining based cytofluorimetric analysis; format: functional; outline: as §2
[5] = tested on: DNA polymerase beta (Mus musculus); assay: Inhibition of DNA polymerase-beta in mouse wild-type 92TAg cells assessed as increase in MMS toxicity at 1 to 60 uM incubated for 2 hrs prior to MMS challenge for 2 hrs followed by post wash compound addition measured after 24 hrs by MTT assay
[6] = target: DNA polymerase beta (Homo sapiens) (UniProt P06746); settings: 50 uM
[7] = Cytotoxicity against Sprague-Dawley rat cortical neurons at 50 uM by MTT assay; settings: cortical neurone

Compound: c1ccc2c(c1)c1ccccc1n2Cn1c2ccccc2c2ccccc21
- Activity [1]: <= 90%

Compound: O=c1cc(-c2ccccc2O)oc2c1ccc1ccccc12
- Activity [1]: 10 µM
- Activity [2]: <= 90%

Compound: C[C@@]1(CO)[C@H](O)CC[C@@]2(C)[C@H]1CC[C@H]1C[C@@H]3C[C@@]12CC[C@]3(O)CO
- Activity (Mus musculus [3]): Active
- Activity (Mus musculus [4]): Active

Compound: Cc1ccccc1Nc1nc2ccc([N+](=O)[O-])cc2nc1Nc1ccccc1C
- Activity [1]: <= 90%

Compound: CC1(C)NCCC12C(=O)N(Cc1ccccc1)c1ccccc12 (stereo unspecified)
- Activity [1]: Non-toxic
- inhibition [5]: inactive

Compound: C[C@H](C(=O)O)c1cccc(C(=O)c2ccccc2)c1 [DEXKETOPROFEN]
- Activity [1]: Non-toxic

Compound: CC1(C)CC[C@]2(C(=O)O)CC[C@]3(C)C(=CC[C@@H]4[C@@]5(C)CC[C@H](O)C(C)(C)[C@@H]5CC[C@]43C)[C@@H]2C1 [OLEANOLIC_ACID]
- inhibition [6]: Active
- Activity [7]: Toxic
